Experimental data taken from ChEMBL document CHEMBL1909531, “Mitochondrial respiration inhibitors suppress protein translation and hypoxic signaling via the hyperphosphorylation and inactivation of translation initiation factor eIF2α and elongation factor eEF2” (J Nat Prod, 2011).
The source made the active and inactive calls. The rule behind the calls is not given here.

Tests used:
[1] = biological target: T1, Hypoxia inducible factors; HIF-1-alpha, HIF-2-alpha (Homo sapiens, UniProt Q16665+Q99814); experiment: Inhibition of HIF1-mediated induction of VEGF mRNA expression in hypoxia-stimulated human T47D cells at 0.3 to 3 uM after 16 hrs by RT-PCR analysis; assay type: cell-based
[2] = biological target: Serine/threonine-protein kinase mTOR (Homo sapiens) (UniProt P42345); experiment: Inhibition of mTOR-mediated 4E-BP1 phosphorylation on Thr 37/46 in human T47D cells at 1 to 10 uM after 30 mins by Western blotting; assay type: cell-based
[3] = biological target: T1, Hypoxia inducible factors; HIF-1-alpha, HIF-2-alpha; experiment: Inhibition of HIF1-mediated induction of cellular VEGF protein in hypoxia-stimulated human T47D cells at 3 uM after 16 hrs by ELISA; assay type: cell-based
MDA-MB-231 = experiment: Antiproliferative activity against human MDA-MB-231 cells assessed as cell viability by SRB assay; assay type: functional, cell-based
In short: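 Cells grown in DMEM/F12 with 10% FBS, penicillin and streptomycin; 96-well viability assay, 2-day or 6-day exposure, with medium (5% FBS) and compound renewed after 3 days in the 6-day study. Read by optical density; % inhibition = [1 − (ODtreated/ODcontrol)] × 100 versus medium control.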

[4] = biological target: Serine/threonine-protein kinase mTOR (Homo sapiens) (UniProt P42345); experiment: Inhibition of mTOR-mediated rpS6 phosphorylation on Ser 235/236 in human T47D cells at 1 to 10 uM after 30 mins by Western blotting; assay type: cell-based
[5] = biological target: Serine/threonine-protein kinase mTOR (Homo sapiens) (UniProt P42345); experiment: Inhibition of mTORC1-mediated eIF4E phosphorylation on Ser 209 in human T47D cells at 1 to 10 uM after 30 mins by Western blotting; assay type: cell-based
[6] = biological target: T1, Hypoxia inducible factors; HIF-1-alpha, HIF-2-alpha; experiment: Inhibition of hypoxia-induced HIF1 activation in human T47D cells after 16 hrs by HRE3-TK-luciferase reporter gene assay; assay type: cell-based
In short: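 T47D cells carrying the pHRE3-TK-Luc reporter, grown in DMEM/F12 with 10% FBS; HIF-1 induced by hypoxia (1% O2). Activity reported as % inhibition of the induced control, calculated as [1 − (treated/control)] × 100.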

[7] = biological target: Serine/threonine-protein kinase mTOR (Homo sapiens) (UniProt P42345); experiment: Inhibition of mTOR-mediated eIF4E phosphorylation on Ser 209 in human MDA-MB-231 cells at 1 to 10 uM after 30 mins by Western blotting; assay type: cell-based
T47D [8] = experiment: Reduction in ATP level in human T47D cells by HPLC-UV analysis at 1 uM after 72 hrs; assay type: functional, cell-based
In short: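 Cells seeded at 5 × 10^5 per well in DMEM/F12 with 10% FBS; after 24 h, half the medium was replaced with serum-free medium containing compound. Cells washed with cold DPBS, extracted with cold 0.4 M perchloric acid, neutralized with K2CO3. Nucleotides quantified by C18 HPLC-UV, 50 mM potassium phosphate pH 6.0/MeOH mobile phase, 0.7 mL/min.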

[9] = biological target: Serine/threonine-protein kinase mTOR (Homo sapiens) (UniProt P42345); experiment: Inhibition of mTOR in human MDA-MB-231 cells assessed as eIF2alpha hyperphosphorylation on Ser 51 at 1 to 10 uM after 30 mins by Western blotting; assay type: cell-based
In short: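 Cells seeded at 0.8 × 10^6 per well, exposed 30 min at 37 °C, 5% CO2, in DMEM/F12 with 5% FBS. Lysed in modified RIPA (pH 7.6) with protease and phosphatase inhibitors; 40 µg protein run on 4–20% gels, nitrocellulose transfer. Phospho-specific and total eIF2α/eEF2 primaries at 1:1,000, HRP anti-rabbit at 1:2000, chemiluminescence on film.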

T47D [10] = experiment: Reduction in ATP level in human T47D cells after 72 hrs by HPLC-UV analysis; assay type: functional, cell-based
In short: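 5 × 10^5 cells per well seeded in DMEM/F12 with 10% FBS. After 24 h, half the medium replaced with serum-free DMEM/F12 containing compound. After exposure, cells washed in cold DPBS and extracted with cold 0.4 M perchloric acid, then neutralized with K2CO3. ATP quantified by reversed-phase C18 HPLC-UV using 50 mM potassium phosphate pH 6.0/MeOH at 0.7 mL/min.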

[11] = biological target: T1, Hypoxia inducible factors; HIF-1-alpha, HIF-2-alpha; experiment: Inhibition of HIF1-mediated induction of Glut-1 mRNA expression in hypoxia-stimulated human T47D cells at 0.3 to 3 uM after 16 hrs by RT-PCR analysis; assay type: cell-based

inhibition [1]: Active
inhibition [2]: inactive
inhibition [3]: Active
inhibition [4]: inactive
inhibition [5]: inactive
IC50 [6]: 63 nM
inhibition [7]: inactive
Activity [9]: Dose-dependent effect
inhibition [11]: Active
SMILES: CC(C)CC(=O)O[C@@H]1CC[C@]2(C)[C@H]3CC[C@]45C[C@]4(CC[C@@H]5[C@@H]4C[C@H]([C@@H]5OC5(C)C)OC4O)[C@]3(C)[C@H](O)C[C@H]2C1(C)C (some centres not stated) [SKIMMIAREPIN A]
Activity (MDA-MB-231): inactive
Activity (T47D [8]): Active
Activity (T47D [10]): Dose-dependent effect
